Assay outcomes from PubChem.
Compounds with a hit are over-represented: about 2.6% of the library has one in this group of screens.
E-selectin induc – E-selectin induction on HUVECs | activation, % at 7.58 µM | hit rate 0.37% among 260,000 | HUVEC E-selectin immunofluorescence imaging; normalized: neutral wells 0, TNF-alpha wells 100;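 active = mean E-selectin-positive cell signal at least 10% of the positive control, reached in at least 60% of replicates, without over 20% cell loss; inconclusive = no rule given, readout overlaps actives, possibly toxicity-flagged; inactive = the rest, including those meeting only one limit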
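assay system = HUVEC, human umbilical vein endothelial cells | input = 3,000 HUVEC seeded per well | medium = EGM-2 growth medium on 0.1% gelatin-coated wells | dosing = one compound dose added by pin transfer | signal = immunofluorescence imaging | read-out basis = % PE-positive cells | control set = TNF-alpha, DMSO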
GSIS activator – GLuc luminescence reporter in INS-1E cells, primary screen for activators of glucose-dependent secretion of insulin; hit rate 0.61% among 370,000; activation, % at 16.6 µM; INS-1E GLuc reporter insulin secretion, 2-3 h;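 active = lowest replicate activation of at least 40%, so every replicate reaches that level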;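 also: 0% = median of neutral control wells and 100% = median of IBMX positive control wells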
RAD54 inh – RAD54 (human) branch migration inhibition; Q92698; RAD54 Holliday junction branch migration, FAM/BHQ fluorescence; inhibition, % at 10.4 µM; hit rate 0.14% among 360,000; AID 602329;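 active = mean normalized replicate activity at least 40 and at least half of replicates scoring 40 or more; inconclusive = only one of the two criteria met; inactive = mean below 40 and under half of replicates reaching 40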;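 also: 0% = median of neutral control wells and 100% = median of positive control wells; inhibitors cause a drop in the FAM fluorescence signal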
Target sequence (Q92698 whole entry, looked up): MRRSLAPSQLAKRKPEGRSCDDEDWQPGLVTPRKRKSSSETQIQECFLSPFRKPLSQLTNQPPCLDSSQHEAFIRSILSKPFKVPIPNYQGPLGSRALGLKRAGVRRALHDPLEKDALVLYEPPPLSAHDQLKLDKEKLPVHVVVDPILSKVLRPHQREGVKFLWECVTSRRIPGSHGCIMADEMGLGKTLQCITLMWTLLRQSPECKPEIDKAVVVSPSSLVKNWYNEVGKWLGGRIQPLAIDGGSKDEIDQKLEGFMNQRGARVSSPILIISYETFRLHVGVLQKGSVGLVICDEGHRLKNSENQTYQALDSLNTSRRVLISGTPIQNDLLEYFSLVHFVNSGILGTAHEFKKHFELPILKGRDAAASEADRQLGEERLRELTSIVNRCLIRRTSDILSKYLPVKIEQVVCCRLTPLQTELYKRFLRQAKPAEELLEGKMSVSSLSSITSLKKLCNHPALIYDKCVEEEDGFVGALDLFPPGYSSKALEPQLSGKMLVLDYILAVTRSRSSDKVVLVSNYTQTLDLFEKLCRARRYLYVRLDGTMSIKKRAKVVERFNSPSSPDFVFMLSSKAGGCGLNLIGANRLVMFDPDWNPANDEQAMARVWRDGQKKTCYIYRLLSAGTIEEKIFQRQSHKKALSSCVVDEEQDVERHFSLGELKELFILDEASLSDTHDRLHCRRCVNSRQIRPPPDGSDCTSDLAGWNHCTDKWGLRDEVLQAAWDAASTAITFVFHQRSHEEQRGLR
rRNA inh HTS – inhibitors of bacterial rRNA selective over humanized ribosomes; hit rate 1.6% among 350,000; E. coli WT GFP vs humanized-ribosome RFP mutants, fluorescence, 24 h; hits give low values; DMSO median 0, no signal -100; GFP signal change (wild-type ribosome), % (concentration not given with the values);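 active = significant combined selectivity score with lowered wild-type GFP, culture density cut under 30%, mutant RFP and density less affected; inactive = any of these conditions unmet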
MLL AF4-AF9 inh – MLL-AF4/AF9 protein interaction inhibition; AlphaScreen, biotin-AF4 peptide binding to FLAG-AF9; AID 651704; hit rate 0.47% among 350,000; inhibition, % at 10 µM; P42568;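 active = every replicate reaching a set inhibition limit, whatever the replicate mean, cut at about 25% in these data; inconclusive = mean inhibition reaches that limit but some replicates miss it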;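 also: 0% = plate neutral control median and 100% = total signal loss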
RAD52 inh – blocks human RAD52 DNA annealing | hit rate 0.46% among 360,000 | recombinant RAD52 DNA annealing, FRET fluorescence | P43351 | inhibition, % at 18.7 µM;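 active = every replicate showing at least 50% inhibition; inconclusive = mean inhibition at least 50% but not in every replicate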
* marks the source's active call; other numbers are inactive results; i = inactive; ? = inconclusive; . = no result given.

SMILES	E-selectin induc	GSIS activator	RAD54 inh	rRNA inh HTS	MLL AF4-AF9 inh	RAD52 inh
CCn1cc(C(=O)NCc2cccc(C(F)(F)F)c2)c(=O)c2ccc(C)nc21	0	-11	9	-23*	0	-10
CN(CCc1ccccc1)C(=O)c1ccc(NC(=O)Cc2ccc(NC(=O)C3CCN(C(=O)c4ccccc4)CC3)cc2)cc1	2	1	-7	3	31*	-11
CO[C@H]1CN(C)C(=O)c2cc(NS(C)(=O)=O)ccc2OC[C@@H](C)N(Cc2ccccn2)C[C@@H]1C	0	-3	.	2	.	.
COc1ccc(C(=O)Oc2ccc(/C=N/NC(=O)Cc3ccc([N+](=O)[O-])cc3)cc2)cc1	0	46*	.	.	.	.
Cc1cccc(NC(=O)CCCCCN2C(=O)[C@@H]3Cc4ccccc4CN3C2=O)c1	0	8	.	-5	-2	-3
CCCNC(=O)Nc1ccc2c(c1)C(=O)N(C)[C@H]1CC[C@H](CC(=O)NC)O[C@H]1CO2	0	23	1	3	.	.
COC(=O)C1=C(C)N(Cc2ccc(C(F)(F)F)cc2)C(=NCc2ccccc2)NC1c1ccccc1 (stereo unspecified)	0	949*	.	-56	11	-8
Nc1nonc1-n1nnc(C(=O)N/N=C/c2ccccc2Cl)c1CSc1ccccc1	5	11	-5	-18*	-6	-8
O=C1/C(=C\c2cccc(O)c2)SC(=S)N1Cc1ccccc1	2	-5	-5	-20*	11	-8
CCc1cccc(NC(=O)Cn2cc3c(n2)CCCC3)c1	1	2	-4	3	-6	-3
O=C(CCN1CCOCC1)Nc1ccc(F)cc1	0	2	9	5	-4	-2
C[C@H]1CN([C@@H](C)CO)C(=O)Cc2cc(NC(=O)Nc3ccccc3)ccc2O[C@H]1CN(C)C(=O)Nc1ccc(C(F)(F)F)cc1	0	-16	-5	-2	.	.
CCCNC(=O)Nc1ccc2c(c1)OC[C@H](C)N(C(=O)CC)C[C@H](C)[C@@H](OC)CN(C)C2=O	0	6	.	-1	-19	15
COCC#Cc1ccc2c(c1)O[C@@H](CN(C)C(=O)CN(C)C)[C@@H](C)CN([C@@H](C)CO)S2(=O)=O	0	3	-4	4	-1	-19
O=C(Nc1ccc(Oc2ccccc2)cc1)c1csc([C@@H]2O[C@H](CO)[C@@H](O)[C@H]2O)n1	0	-18	-2	-31*	0	-7
Cc1nn(-c2ccccc2)c2c1C(O)CC(C)(C)C2 (stereo unspecified)	.	67*	11	4	3	-3
CCC(=O)N1[C@@H]2c3cccc(=O)n3C[C@@H]2[C@@H](CO)[C@@H]1C(=O)NCC1CC1	-1	-9	-11	-2	2	-3
COc1ccc(S(=O)(=O)N(Cc2cccnc2)Cc2cc3ccccc3[nH]c2=O)cc1	.	23	2	-29*	-4	-13
O=C(COC(=O)c1ccccn1)Nc1cccnc1Cl	0	7	7	7	-1	-6
CCN(CC)C(=O)c1sc(NC(=O)c2ccoc2C)c(C(=O)OC)c1C	.	.	-14	.	.	.
Cc1cccc(C(=O)NC(=S)NNC(=O)COc2c(C)cccc2C)c1	0	76*	.	.	.	.
Cc1noc(NS(=O)(=O)c2ccc(NC(=O)c3ccc(N(C)C)cc3)cc2)c1C	1	7	7	-3	2	9
CCCNC(=O)c1ccc2nc(-c3ccccc3)c(-c3ccccc3)nc2c1	.	.	-2	.	.	-10
COCCOc1ccc(C(F)(F)F)cc1NC(=O)c1ccc(C(F)(F)F)cc1	0	-31	3	14	4	-5
CCC(=O)N1C[C@@H](C)[C@H](OC)CN(C)C(=O)c2ccc(NC(=O)c3cnccn3)cc2OC[C@@H]1C	0	10	1	2	0	-7
SMILES	E-selectin induc	GSIS activator	RAD54 inh	rRNA inh HTS	MLL AF4-AF9 inh	RAD52 inh
CCCCc1c(Cc2cccc(F)c2)ncn1CCc1ccccc1OC	0	123*	.	-66	9	2
CC(=O)Nc1ccc2c(c1)Cc1cc(N3C(=O)C=CC3=O)ccc1-2	0	39	6	-28*	-7	-33
C[C@@H]1CCCCO[C@@H](CN(C)C)[C@@H](C)CN([C@H](C)CO)C(=O)c2cc(NC(=O)Nc3ccc(C(F)(F)F)cc3)ccc2O1	0	-18	-1	-28	2	54*
Nn1c(=S)[nH]c2sc3c(c2c1=O)CCCC3	.	.	.	-21*	-3	-16
Oc1[nH]c2ccc(Br)cc2c1N=NC(=S)NCC1CCCO1 (stereo unspecified)	0	-15	-3	-32*	12	-36
CC(C)c1ccc(C2N3CC4([N+](=O)[O-])CN2CC([N+](=O)[O-])(C3)C4(C)C)cc1 (stereo unspecified)	0	5	.	12	-3	6
O=C(/C=C/c1ccccc1Cl)Nc1cccc(S(=O)(=O)NC2=NCCCCC2)c1	.	-23	.	.	.	.
C[C@@H]1CN([C@@H](C)CO)C(=O)Cc2cc(NC(=O)CCCCCC(=O)Nc3ccccc3N)ccc2O[C@@H]1CN(C)S(=O)(=O)c1ccccc1	0	11	-6	1	-1	-8
COc1ccc2c3c(n(C)c2c1)[C@@H](CO)N(C(=O)c1ccncc1)CC31CN(S(C)(=O)=O)C1	0	9	.	0	3	.
O=C(c1ccncc1)N1C[C@H]2[C@@H](c3ccccc31)[C@H](CO)N2C(=O)Nc1ccccc1Cl	0	-1	1	0	0	-8
O=C1C(NS(=O)(=O)c2ccccc2)=C(N2CCN(c3ccc(F)cc3)CC2)C(=O)c2ccccc21	9	27	-5	-14	64*	-5
COCCCN1CCN(C2Cc3ccccc3Sc3ccc(Cl)cc32)CC1 (stereo unspecified)	.	-9	-4	.	.	.
c1ccc2nc3c(nc2c1)c1ccccc1n3CCN1CCOCC1	.	72*	.	.	.	.
COc1ccccc1C#Cc1cnc2c(c1)C(=O)N([C@H](C)CO)C[C@@H](C)[C@@H](CN(C)C(C)=O)O2	0	24	-3	1	-2	-7
COC(=O)c1ccccc1OCCOCCOc1cccc2ccc(C)nc12	2	-12	8	-28*	-1	-12
CN(C)c1cccc(/C=C(\C#N)c2ccccc2)c1	1	-2	0	-23	26*	-19
Cc1c(C(=O)N(Cc2ccccc2)C2CCS(=O)(=O)C2)oc2ccccc12 (stereo unspecified)	0	-8	2	1	?	-1
C[C@H](CO)N1C[C@H](C)[C@H](CN(C)S(=O)(=O)c2cccs2)OCCCC[C@H](C)Oc2ccc(NS(=O)(=O)c3cn(C)cn3)cc2C1=O	.	10	-1	1	-2	109*
COC(=O)c1c(C)[nH]c(C(=O)C(C)OC(=O)C2CC(=O)N(CCc3ccccc3)C2)c1C (stereo unspecified)	1	.	-5	.	-1	-8
